Reference: ChEMBL document CHEMBL1828620, “Synthesis of novel 6-phenyl-2,4-disubstituted pyrimidine-5-carbonitriles as potential antimicrobial agents” (2011)

What follows are compounds tested on Candida albicans (assay: Antifungal activity against Candida albicans IFO 0583 at 200 ug/disc after 48 hrs by agar disc diffusion method). Conditions: IFO 0583, 48 h, read-out: DIZ.
Type: functional
Method in brief: (§1)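 Agar disc diffusion: sterile 8 mm filter-paper discs moistened with compound solution in DMSO, placed on agar plates each pre-inoculated with one organism; plates held at 37 °C; growth inhibition zone diameter measured after 24 h (bacteria) or 48 h (C. albicans).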

Question: For `Cc1ccc(Sc2nc(SCc3ccc(Cl)cc3)nc(-c3ccccc3)c2C#N)cc1`, which zone of inhibition at 200 µg/disc is on record?
Answer: < 10 mm

Question: How did the zone of inhibition at 200 µg/disc turn out when `N#Cc1c(Nc2cccc(C(F)(F)F)c2)nc(SCc2ccc(Cl)cc2)nc1-c1ccccc1` was run?
Answer: < 10 mm

Question: Which zone of inhibition at 200 µg/disc does the source give for `N#Cc1c(Cl)nc(SCc2ccc(Cl)cc2)nc1-c1ccccc1` here?
Answer: 12 mm

Question: Which zone of inhibition at 200 µg/disc does the source give for `N#Cc1c(-c2ccccc2)nc(SCc2ccccc2)[nH]c1=O` here?
Answer: < 10 mm

Question: With `N#Cc1c(Nc2ccc(C(F)(F)F)cc2)nc(SCc2ccc(Cl)cc2)nc1-c1ccccc1` as the compound, how does the zone of inhibition at 200 µg/disc read?
Answer: < 10 mm

Question: How did the zone of inhibition at 200 µg/disc turn out when `CCSCCSc1nc(-c2ccccc2)c(C#N)c(=O)[nH]1` was run?
Answer: 12 mm

Question: Which zone of inhibition at 200 µg/disc does the source give for `Cc1cccc(Sc2nc(SCc3ccc(Cl)cc3)nc(-c3ccccc3)c2C#N)c1` here?
Answer: < 10 mm

Question: Which zone of inhibition at 200 µg/disc does the source give for `Cc1ccccc1Sc1nc(SCc2ccc(Cl)cc2)nc(-c2ccccc2)c1C#N` here?
Answer: < 10 mm

Question: Which zone of inhibition at 200 µg/disc does the source give for `N#Cc1c(Nc2ccccc2C(F)(F)F)nc(SCc2ccc(Cl)cc2)nc1-c1ccccc1` here?
Answer: < 10 mm

Question: For `N#Cc1c(-c2ccccc2)nc(SCOCc2ccccc2)[nH]c1=O`, which zone of inhibition at 200 µg/disc is on record?
Answer: < 10 mm

Each compound was assayed on Pseudomonas aeruginosa (assay: Antimicrobial activity against Pseudomonas aeruginosa IFO 3448 at 200 ug/disc after 24 hrs by agar disc diffusion method). Conditions: IFO 3448, 24 h, read-out: DIZ.
Type: functional
Method in brief: as §1

Question: `Cc1ccc(Sc2nc(SCc3ccc(Cl)cc3)nc(-c3ccccc3)c2C#N)cc1` was tested. Which zone of inhibition at 200 µg/disc did it give?
Answer: < 10 mm

Question: How did the zone of inhibition at 200 µg/disc turn out when `N#Cc1c(Nc2cccc(C(F)(F)F)c2)nc(SCc2ccc(Cl)cc2)nc1-c1ccccc1` was run?
Answer: < 10 mm

Question: With `N#Cc1c(Cl)nc(SCc2ccc(Cl)cc2)nc1-c1ccccc1` as the compound, how does the zone of inhibition at 200 µg/disc read?
Answer: 14 mm

Question: For `N#Cc1c(-c2ccccc2)nc(SCc2ccccc2)[nH]c1=O`, which zone of inhibition at 200 µg/disc is on record?
Answer: < 10 mm

Question: With `N#Cc1c(Nc2ccc(C(F)(F)F)cc2)nc(SCc2ccc(Cl)cc2)nc1-c1ccccc1` as the compound, how does the zone of inhibition at 200 µg/disc read?
Answer: < 10 mm

Question: For `CCSCCSc1nc(-c2ccccc2)c(C#N)c(=O)[nH]1`, which zone of inhibition at 200 µg/disc is on record?
Answer: 14 mm

Question: `Cc1cccc(Sc2nc(SCc3ccc(Cl)cc3)nc(-c3ccccc3)c2C#N)c1` was tested. Which zone of inhibition at 200 µg/disc did it give?
Answer: < 10 mm

Question: With `Cc1ccccc1Sc1nc(SCc2ccc(Cl)cc2)nc(-c2ccccc2)c1C#N` as the compound, how does the zone of inhibition at 200 µg/disc read?
Answer: < 10 mm

Question: For `N#Cc1c(Nc2ccccc2C(F)(F)F)nc(SCc2ccc(Cl)cc2)nc1-c1ccccc1`, which zone of inhibition at 200 µg/disc is on record?
Answer: < 10 mm

Question: For `N#Cc1c(-c2ccccc2)nc(SCOCc2ccccc2)[nH]c1=O`, which zone of inhibition at 200 µg/disc is on record?
Answer: < 10 mm

What follows are compounds tested on Bacillus subtilis (assay: Antimicrobial activity against Bacillus subtilis IFO 3007 at 200 ug/disc after 24 hrs by agar disc diffusion method). Conditions: IFO 3007, 24 h, read-out: DIZ.
Type: functional
Method in brief: as §1

Question: With `Cc1ccc(Sc2nc(SCc3ccc(Cl)cc3)nc(-c3ccccc3)c2C#N)cc1` as the compound, how does the zone of inhibition at 200 µg/disc read?
Answer: 13 mm

Question: `N#Cc1c(Nc2cccc(C(F)(F)F)c2)nc(SCc2ccc(Cl)cc2)nc1-c1ccccc1` was tested. Which zone of inhibition at 200 µg/disc did it give?
Answer: 14 mm

Question: With `N#Cc1c(Cl)nc(SCc2ccc(Cl)cc2)nc1-c1ccccc1` as the compound, how does the zone of inhibition at 200 µg/disc read?
Answer: 26 mm

Question: How did the zone of inhibition at 200 µg/disc turn out when `N#Cc1c(-c2ccccc2)nc(SCc2ccccc2)[nH]c1=O` was run?
Answer: 17 mm

Question: Which zone of inhibition at 200 µg/disc does the source give for `N#Cc1c(Nc2ccc(C(F)(F)F)cc2)nc(SCc2ccc(Cl)cc2)nc1-c1ccccc1` here?
Answer: 17 mm

Question: `CCSCCSc1nc(-c2ccccc2)c(C#N)c(=O)[nH]1` was tested. Which zone of inhibition at 200 µg/disc did it give?
Answer: 16 mm

Question: Which zone of inhibition at 200 µg/disc does the source give for `Cc1cccc(Sc2nc(SCc3ccc(Cl)cc3)nc(-c3ccccc3)c2C#N)c1` here?
Answer: < 10 mm

Question: `Cc1ccccc1Sc1nc(SCc2ccc(Cl)cc2)nc(-c2ccccc2)c1C#N` was tested. Which zone of inhibition at 200 µg/disc did it give?
Answer: < 10 mm

Question: How did the zone of inhibition at 200 µg/disc turn out when `N#Cc1c(Nc2ccccc2C(F)(F)F)nc(SCc2ccc(Cl)cc2)nc1-c1ccccc1` was run?
Answer: 12 mm

Question: How did the zone of inhibition at 200 µg/disc turn out when `N#Cc1c(-c2ccccc2)nc(SCOCc2ccccc2)[nH]c1=O` was run?
Answer: 16 mm

These compounds were tested on Escherichia coli (assay: Antimicrobial activity against Escherichia coli IFO 3301 at 200 ug/disc after 24 hrs by agar disc diffusion method). Conditions: IFO 3301, 24 h, read-out: DIZ.
Type: functional
Method in brief: as §1

Question: For `Cc1ccc(Sc2nc(SCc3ccc(Cl)cc3)nc(-c3ccccc3)c2C#N)cc1`, which zone of inhibition at 200 µg/disc is on record?
Answer: < 10 mm

Question: With `N#Cc1c(Nc2cccc(C(F)(F)F)c2)nc(SCc2ccc(Cl)cc2)nc1-c1ccccc1` as the compound, how does the zone of inhibition at 200 µg/disc read?
Answer: < 10 mm

Question: For `N#Cc1c(Cl)nc(SCc2ccc(Cl)cc2)nc1-c1ccccc1`, which zone of inhibition at 200 µg/disc is on record?
Answer: 16 mm

Question: How did the zone of inhibition at 200 µg/disc turn out when `N#Cc1c(-c2ccccc2)nc(SCc2ccccc2)[nH]c1=O` was run?
Answer: < 10 mm

Question: With `N#Cc1c(Nc2ccc(C(F)(F)F)cc2)nc(SCc2ccc(Cl)cc2)nc1-c1ccccc1` as the compound, how does the zone of inhibition at 200 µg/disc read?
Answer: < 10 mm

Question: With `CCSCCSc1nc(-c2ccccc2)c(C#N)c(=O)[nH]1` as the compound, how does the zone of inhibition at 200 µg/disc read?
Answer: 16 mm

Question: Which zone of inhibition at 200 µg/disc does the source give for `Cc1cccc(Sc2nc(SCc3ccc(Cl)cc3)nc(-c3ccccc3)c2C#N)c1` here?
Answer: < 10 mm

Question: How did the zone of inhibition at 200 µg/disc turn out when `Cc1ccccc1Sc1nc(SCc2ccc(Cl)cc2)nc(-c2ccccc2)c1C#N` was run?
Answer: < 10 mm

Question: `N#Cc1c(Nc2ccccc2C(F)(F)F)nc(SCc2ccc(Cl)cc2)nc1-c1ccccc1` was tested. Which zone of inhibition at 200 µg/disc did it give?
Answer: < 10 mm

Question: How did the zone of inhibition at 200 µg/disc turn out when `N#Cc1c(-c2ccccc2)nc(SCOCc2ccccc2)[nH]c1=O` was run?
Answer: < 10 mm

The compounds below were run on Staphylococcus aureus (assay: Antimicrobial activity against Staphylococcus aureus IFO 3060 at 200 ug/disc after 24 hrs by agar disc diffusion method). Conditions: IFO 3060, 24 h, read-out: DIZ.
Type: functional
Method in brief: as §1

Question: With `Cc1ccc(Sc2nc(SCc3ccc(Cl)cc3)nc(-c3ccccc3)c2C#N)cc1` as the compound, how does the zone of inhibition at 200 µg/disc read?
Answer: 14 mm

Question: For `N#Cc1c(Nc2cccc(C(F)(F)F)c2)nc(SCc2ccc(Cl)cc2)nc1-c1ccccc1`, which zone of inhibition at 200 µg/disc is on record?
Answer: 14 mm

Question: How did the zone of inhibition at 200 µg/disc turn out when `N#Cc1c(Cl)nc(SCc2ccc(Cl)cc2)nc1-c1ccccc1` was run?
Answer: 24 mm

Question: Which zone of inhibition at 200 µg/disc does the source give for `N#Cc1c(-c2ccccc2)nc(SCc2ccccc2)[nH]c1=O` here?
Answer: 16 mm

Question: With `N#Cc1c(Nc2ccc(C(F)(F)F)cc2)nc(SCc2ccc(Cl)cc2)nc1-c1ccccc1` as the compound, how does the zone of inhibition at 200 µg/disc read?
Answer: 15 mm

Question: `CCSCCSc1nc(-c2ccccc2)c(C#N)c(=O)[nH]1` was tested. Which zone of inhibition at 200 µg/disc did it give?
Answer: 12 mm

Question: How did the zone of inhibition at 200 µg/disc turn out when `Cc1cccc(Sc2nc(SCc3ccc(Cl)cc3)nc(-c3ccccc3)c2C#N)c1` was run?
Answer: < 10 mm

Question: `Cc1ccccc1Sc1nc(SCc2ccc(Cl)cc2)nc(-c2ccccc2)c1C#N` was tested. Which zone of inhibition at 200 µg/disc did it give?
Answer: < 10 mm

Question: With `N#Cc1c(Nc2ccccc2C(F)(F)F)nc(SCc2ccc(Cl)cc2)nc1-c1ccccc1` as the compound, how does the zone of inhibition at 200 µg/disc read?
Answer: 12 mm

Question: `N#Cc1c(-c2ccccc2)nc(SCOCc2ccccc2)[nH]c1=O` was tested. Which zone of inhibition at 200 µg/disc did it give?
Answer: 14 mm

These compounds were tested on Candida albicans (assay: Antifungal activity against Candida albicans IFO 0583 at 100 ug/disc after 48 hrs by agar disc diffusion method). Conditions: IFO 0583, 48 h, read-out: DIZ.
Type: functional
Method in brief: as §1

Question: How did the zone of inhibition at 100 µg/disc turn out when `Clc1ccccc1C(c1ccccc1)(c1ccccc1)n1ccnc1` [CLOTRIMAZOLE] was run?
Answer: 21 mm

Each compound was assayed on Micrococcus luteus (assay: Antimicrobial activity against Micrococcus luteus IFO 3232 at 200 ug/disc after 24 hrs by agar disc diffusion method). Conditions: IFO 3232, 24 h, read-out: DIZ.
Type: functional
Method in brief: as §1

Question: For `Cc1ccc(Sc2nc(SCc3ccc(Cl)cc3)nc(-c3ccccc3)c2C#N)cc1`, which zone of inhibition at 200 µg/disc is on record?
Answer: 11 mm

Question: `N#Cc1c(Nc2cccc(C(F)(F)F)c2)nc(SCc2ccc(Cl)cc2)nc1-c1ccccc1` was tested. Which zone of inhibition at 200 µg/disc did it give?
Answer: 11 mm

Question: Which zone of inhibition at 200 µg/disc does the source give for `N#Cc1c(Cl)nc(SCc2ccc(Cl)cc2)nc1-c1ccccc1` here?
Answer: 18 mm

Question: With `N#Cc1c(-c2ccccc2)nc(SCc2ccccc2)[nH]c1=O` as the compound, how does the zone of inhibition at 200 µg/disc read?
Answer: 16 mm

Question: With `N#Cc1c(Nc2ccc(C(F)(F)F)cc2)nc(SCc2ccc(Cl)cc2)nc1-c1ccccc1` as the compound, how does the zone of inhibition at 200 µg/disc read?
Answer: 13 mm

Question: Which zone of inhibition at 200 µg/disc does the source give for `CCSCCSc1nc(-c2ccccc2)c(C#N)c(=O)[nH]1` here?
Answer: 12 mm

Question: Which zone of inhibition at 200 µg/disc does the source give for `Cc1cccc(Sc2nc(SCc3ccc(Cl)cc3)nc(-c3ccccc3)c2C#N)c1` here?
Answer: < 10 mm

Question: `Cc1ccccc1Sc1nc(SCc2ccc(Cl)cc2)nc(-c2ccccc2)c1C#N` was tested. Which zone of inhibition at 200 µg/disc did it give?
Answer: < 10 mm

Question: For `N#Cc1c(Nc2ccccc2C(F)(F)F)nc(SCc2ccc(Cl)cc2)nc1-c1ccccc1`, which zone of inhibition at 200 µg/disc is on record?
Answer: 10 mm

Question: Which zone of inhibition at 200 µg/disc does the source give for `N#Cc1c(-c2ccccc2)nc(SCOCc2ccccc2)[nH]c1=O` here?
Answer: 13 mm
